# Assay outcomes as filed in PubChem.
# Cardio protect – protects H9c2 cardiomyocytes from peroxide injury. H2O2 injury protection, ATPLite, 2 h. protection from H2O2 cell death, % at 20 µM. hit rate 0.63% among 360,000. AID 588492;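 active = compounds giving at least 50% protection of heart cells from peroxide-induced death in the single-dose screen, raw or plate-pattern-corrected value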
# CRFR2-BP ag – CRF-BP/CRF-R2 complex agonism | activation, % at 13.2 µM | hit rate 0.46% among 350,000 | HEK293 CRF-R2/CRF-BP, calcium dye fluorescence (FLIPR); percent of saturating CRF peptide response;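 active = activation of at least 50%, plus an integration ratio under a set limit after plate pattern correction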
# UCH37 inh – inhibitors of human deubiquitinating enzyme UCH37. purified proteasome/UCH37, Ub-AMC cleavage fluorescence. hit rate 0.33% among 330,000. inhibition, % (test concentration not listed);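 active = mean inhibition over replicate wells above about 20%, limit read from the data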
# Target sequence (Q9Y5K5 whole entry, looked up): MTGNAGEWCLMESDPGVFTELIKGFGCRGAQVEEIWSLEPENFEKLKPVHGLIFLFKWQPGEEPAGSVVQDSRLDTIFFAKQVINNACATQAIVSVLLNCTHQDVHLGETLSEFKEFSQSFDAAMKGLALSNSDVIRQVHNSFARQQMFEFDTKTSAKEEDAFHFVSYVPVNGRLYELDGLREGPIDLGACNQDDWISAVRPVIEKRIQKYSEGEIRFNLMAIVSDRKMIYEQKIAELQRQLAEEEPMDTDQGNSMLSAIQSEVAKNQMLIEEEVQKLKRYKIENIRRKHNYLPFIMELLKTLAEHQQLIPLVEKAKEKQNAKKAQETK
#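 Test system – human UCH37 enzyme supplied as purified proteasome complex · Incubation – 30 min preincubation with enzyme, 25 min cleavage at room temperature · Detection – AMC fluorescence from Ub-AMC cleavage, excitation 355 nm, emission 460 nm · Benchmarks – no-proteasome wells (full inhibition) and compound-free wells (no inhibition)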
# MIN6 prolif – induces beta-cell replication in MIN6 cells. MIN6 cells proliferation, ATPlite luminescence, 48 h; cells starved in 0.2% serum; 100% = growth in 10% serum. proliferation, % at 10 µM. hit rate 0.29% among 330,000. AID 2380;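 active = compounds whose signal lies at least 3.5 SD above the mean of all wells on their plate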
# CRFR2-BP antag – CRF-BP/CRF-R2 complex antagonism | HEK293 CRF-R2/CRF-BP, CRF-induced calcium fluorescence | inhibition, % at 11.8 µM | hit rate 0.59% among 350,000 | AID 588475;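 active = inhibition of the ligand-induced calcium signal above about 50% at the single tested concentration, limit read from the data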
# iPSC survival up – hiPSC single-cell survival enhancement; ATPlite luminescence; 100% = ROCK inhibitor wells, 0% = DMSO; survival enhancement, % at 20 µM; hit rate 0.044% among 360,000; AID 602274; in the data active = survival enhancement above about 18%;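 also: cells exposed to compounds for 16 hours before the ATP read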
# A number is an active result; 0 = inactive; - = not tested or not shown. This is a sample that favours compounds with a hit; in the whole collection about 2.1% have one here.
SMILES,Cardio protect,CRFR2-BP ag,UCH37 inh,MIN6 prolif,CRFR2-BP antag,iPSC survival up
Oc1ccc(C=NNP(=S)(c2ccccc2)c2ccccc2)c(O)c1O,-,-,0,-,-,-
CNc1ccc2oc(C[C@H]3O[C@@]4(CC[C@H]3C)O[C@H]([C@H](C)C(=O)c3ccc[nH]3)[C@H](C)C[C@H]4C)nc2c1C(=O)O,0,211,0,0,0,0
NC(=NN=Cc1ccc(O)cc1O)N[N+](=O)[O-],-,-,0,-,-,-
NC(=N[N+](=O)[O-])N1CCN(C(=O)Oc2ccccc2)CC1,-,-,0,-,-,-
CC1=CC2OC3CC4OC(=O)C=CC=CC(=O)OCCC(C)C(O)C(=O)OCC2(CC1)C4(C)C31CO1 (stereo not drawn),57,0,-,-,0,0
O=C(O)Cn1cc(/C=C2\C(=O)NC(=O)N(c3ccc(Cl)cc3)C2=O)c2ccccc21,0,0,0,0,0,0
CNP(=O)(Oc1ccccc1)OC12CC3CC(CC(C3)C1)C2 (stereo not drawn),0,0,0,0,78,0
C[C@]12CC[C@@H]3c4ccc(O)c(O)c4CC[C@H]3[C@@H]1CC[C@@H]2O,121,0,0,0,0,0
CC(=Nc1ccc2c(c1)CCC2)c1c(O)n(C)c(=O)n(C)c1=O,0,0,32,0,0,0
COC(=O)C1=C(c2ccc3ccccc3c2)C[C@@H]2CC[C@H]1N2C(=O)N1CCOCC1,0,0,0,0,0,0
O=C1NC(=O)N(CCNc2ncc(C(F)(F)F)cc2Cl)C(=O)C1C=NOCc1c(F)cccc1Cl (stereo not drawn),-,-,0,-,-,-
COc1ccc(-c2cc(-c3ccccc3)[n+](C)c(-c3ccccc3)c2)cc1,0,0,0,0,0,0
CCC12CN3CCN(CC(C3)C1=NNC(N)=O)C2,-,-,0,-,-,-
CCOc1ccc(-n2c(O)c(/C=C3\C=Nc4ccccc43)c(=O)[nH]c2=O)cc1,0,108,0,0,0,0
NC(=NCCCC(NC(=O)CNC(=O)c1ccccc1)C(=O)O)N[N+](=O)[O-] (stereo not drawn),-,-,0,-,-,-
CCn1nc(-c2ccccc2)nc2c(=O)n(C)c(=O)nc1-2,0,0,99,0,0,0
COc1cc(/C=C/c2nc3ccccc3c(=O)n2-c2ccc(O)cc2)ccc1O,66,0,0,0,0,0
NC(=NN=Cc1ccc(-c2ccc(O)c(C(=O)O)c2)o1)N[N+](=O)[O-],-,-,22,-,-,-
CC[C@H](C)C=C(C)/C=C/C1=CC2=C(Cl)C(=O)[C@@](C)(OC(C)=O)C(=O)C2=CO1,-,-,0,-,-,-
CCN(CC)c1ccc(N=Cc2c(O)n(Cc3ccco3)c(=O)[nH]c2=O)cc1,0,60,0,0,0,0
CN(CCCCC(=O)C=NO)Cc1ccccc1 (tested in a mixture with another compound),-,-,0,-,-,-
CCc1nc2ccccc2c(=O)n1-c1ccccc1[N+](=O)[O-],0,0,0,0,0,0
CN(C)c1ccc(/C=C2/C(=NO)C3CCN2CC3)cc1,-,-,0,-,-,-
COc1ccc(-[n+]2c(-c3ccccc3)cc(-c3ccc(C)cc3)cc2-c2ccccc2)cc1,0,82,-,0,0,0
O=c1[nH]c(=O)n(Cc2ccco2)c(O)c1C=NCc1cccs1,54,0,0,0,0,0
SMILES,Cardio protect,CRFR2-BP ag,UCH37 inh,MIN6 prolif,CRFR2-BP antag,iPSC survival up
COc1ccc(OC)c(-n2c(O)c(/C=C3\C=Nc4ccccc43)c(=O)[nH]c2=O)c1,0,0,-,0,0,0
CC(C)CC(=NO)c1cn(C)c2ccccc12,-,-,0,-,-,-
Cc1nn(Cc2ccccc2)c(Cl)c1C(=O)NC1CCCc2ccccc21 (stereo not drawn),0,0,0,0,90,0
CC(=O)N1CCC(N2CCCC(C(=O)c3cccc(Cl)c3)C2)CC1 (stereo not drawn),0,0,0,0,67,0
COc1ccc(OC)c(C=NOC(=O)Nc2ccc(Cl)cc2)c1,-,-,0,-,-,-
CCN1CCN(c2cn[nH]c(=O)c2Cl)CC1,0,0,0,0,0,0
Cc1sc2nc(COC(=O)Cc3ccccc3)[nH]c(=O)c2c1C,53,0,0,0,0,0
CCN(CC)c1ccc(N=Cc2c(O)n(CCc3ccc(OC)c(OC)c3)c(=O)[nH]c2=O)cc1,0,127,0,-,0,0
Oc1c(Br)c(Br)c(Br)c(Br)c1Br,0,0,-,0,58,0
COC(=O)C1=C(c2ccc(Cl)c(C(F)(F)F)c2)C[C@@H]2CC[C@H]1N2C(=O)NCCO,0,0,33,0,0,0
CC1CCOC(=O)C=CC=CC(=O)OC2CC3OC4C5OC5(C)C(O)CC4(COC(=O)C1O)C2(C)C31CO1 (stereo not drawn),0,0,-,-,0,0
O=C(/C=C/c1c[nH]c2ccccc12)c1c(O)n(CCc2ccccc2)c(=O)[nH]c1=O,0,166,-,0,0,0
COc1ccc(C=NN=C(N)N)cc1,-,-,0,-,-,-
CC(C)(C)c1ccc(O)c(N=Cc2c(O)ccc3ccccc23)c1,51,60,-,0,0,0
COc1ccc(-n2c(/C=C/c3ccc(O)c(O)c3)nc3ccccc3c2=O)cc1,57,0,0,0,0,0
NC(=O)c1ccc(N=Cc2c(O)n(Cc3ccco3)c(=O)[nH]c2=O)cc1,0,0,-,0,0,0
CCN(CCO)c1ccc(N=Cc2c(O)n(C)c(=S)[nH]c2=O)cc1,0,87,0,0,0,0
Cc1ccc2c(c1)Oc1ccccc1N=C2,0,0,-,-,65,0
O=C(CSC1c2ccccc2-c2ccccc21)NN=Cc1ccccc1O,-,-,0,-,-,-
CN(C)c1ccc(C(=O)NN=CC23CC[C@@H](O)CC2(O)CC[C@@H]2[C@@H]3CCC3(C)C(C4=CC(=O)OC4)CCC23O)cc1 (stereo partly drawn),-,-,0,-,-,-
FC(F)(F)C(=NP(=S)(N1CCOCC1)N1CCOCC1)N1CCOCC1,-,-,0,-,-,-
CCOc1cc(C=C2C(=O)NC(=O)NC2=O)ccc1OS(=O)(=O)c1ccccc1,0,0,20,0,0,0
O=[N+]([O-])C=C1NCCN1Cc1ccc(Cl)nc1,-,-,0,-,-,-
CCCCc1nc2ccccc2c(=O)n1-c1ccccc1[N+](=O)[O-],0,0,24,0,0,0
O=c1c2ccccc2nc(/C=C/c2ccc3c(c2)OCO3)n1-c1ccccc1,0,0,0,0,0,0
CNC(=O)ON=C(C)Cc1nnn(-c2cc(C)on2)n1,-,-,0,-,-,-
Cc1ccc(N2C(=O)NC(=O)/C(=C\c3ccoc3)C2=O)cc1,0,54,-,0,0,0
CCC(=Nc1ccc2c(c1)CCC2)c1c(O)n(C)c(=O)n(C)c1=O,0,0,0,0,0,0
